Test results taken from article PMC11700703 (Nature cardiovascular research, 2024).
Entries after “also recorded” stand apart in the source; their conditions may differ.

Assays:
[1] = tested on: mitochondria of rat hearts after myocardial IR; test: Rat in vivo LAD ligation IR: mitochondrial oxygen consumption after IR; conditions: 3mg/kg IP at reperfusion, 24 hours after reperfusion, n=15
[2] = tested on: F1FO-ATP synthase (ATPase activity); test: F1FO-ATPase activity assay; type: biochemical, rat; conditions: P888 (2μM) co-incubation with cTnI (2μg); n=3 independent experiments
Procedure, shortened: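 Rat heart mitochondria (4 μg, solubilized) were captured on anti-ATP synthase antibody plates and co-incubated with recombinant human cTnI (2 μg) ± test peptide (2 μM). Absorbance was read over 120 min. Oligomycin served as negative control. n=3 independent experiments, each in 3–4 replicates; two-way ANOVA with Sidak correction.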

[3] = target: cTnI binding to immune-captured ATP synthase (UniProt P19429+P31399); test: Inhibition of cTnI binding to ATP synthase by ELISA; type: rat heart mitochondria; recombinant human cTnI; conditions: P888 2μM
Chain of cTnI binding to immune-captured ATP synthase (P19429 whole entry): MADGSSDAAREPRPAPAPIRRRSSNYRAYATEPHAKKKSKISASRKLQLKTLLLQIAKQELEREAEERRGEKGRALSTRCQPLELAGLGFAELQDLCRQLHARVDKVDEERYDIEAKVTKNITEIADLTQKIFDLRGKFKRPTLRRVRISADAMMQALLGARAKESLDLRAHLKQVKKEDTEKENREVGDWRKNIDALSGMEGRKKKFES
Chain of cTnI binding to immune-captured ATP synthase (P31399 2-161 limits assumed): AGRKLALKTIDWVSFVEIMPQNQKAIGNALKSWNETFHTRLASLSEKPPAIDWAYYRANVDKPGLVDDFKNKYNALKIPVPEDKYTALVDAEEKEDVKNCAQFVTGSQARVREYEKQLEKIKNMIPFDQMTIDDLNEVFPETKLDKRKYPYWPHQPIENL
Procedure, shortened: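 ELISA on anti-ATP synthase antibody plates blocked with 2% BSA. Plates were co-incubated with solubilized rat heart mitochondria (4 μg) and recombinant human cTnI (2 μg) ± test peptide (2 μM). After washing, bound cTnI was detected with HRP anti-cTnI antibody (1:5000, 1 h), then TMB, stopped with 2N sulfuric acid; absorbance at 450 nm.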

- inhibition of cTnI binding to the immune-captured ATP synthase ([3]; cTnI (2μg), n=3): ~ 78%
Substance: A2GRKLALKTI11 [P888]
- mitochondrial respiration after IR [1]: no significant effect of P888 on mitochondrial function
- prevention of cTnI-induced increase in ATPase activity [2]: blocked the cTnI-induced increase in ATPase activity; also recorded: P888 co-incubation prevents this effect; also recorded: inhibited cTnI-induced increase in ATPase activity in vitro
- inhibition of cTnI binding to ATP synthase ([3]; n=3, result in words): binding is inhibited in the presence of P888; also recorded: inhibited cTnI binding to ATP synthase
